Assay results collected from several papers.
Lines come from different studies, so protocols differ.
Htr2a: 5-hydroxytryptamine receptor 2A (Htr2a, Mus musculus, UniProt P35363)
Short transient receptor potential channel 5: Short transient receptor potential channel 5 (Mus musculus, UniProt Q9QX29)

`CN1CC[C@@]2(C)c3cc(OC(=O)Nc4ccccc4)ccc3N(C)[C@@H]12` has an IC50 of < 10 µM (Aldehyde dehydrogenase, mitochondrial (ALDH2, Homo sapiens, UniProt P05091); enzyme activity, inhibitor, fluorescence).
`COc1cc(CCN)c(OC)cc1C#N` gave an EC50 of 0.32 µM (Htr2a; G protein activation, agonist, BRET).
With `COc1cc2c(cc1OC)CN(CCc1ccc(NC(=O)c3cccc4c(=O)c5cccc(OC)c5[nH]c34)cc1)CC2` the Ki was > 10 µM (Beta-3 adrenergic receptor (ADRB3, Homo sapiens, UniProt P13945); cell-free assay).
The IC50 of `CN(C)CCCN1c2ccccc2CCc2ccccc21` is reported as 11.7 µM (Short transient receptor potential channel 5; ion current, inhibitor, patch clamp).
`COc1cc(CCNC(C)c2ccccc2O)c(OC)cc1Br` (centres unmarked) has an EC50 of 0.00094 µM (Htr2a; G protein activation, agonist, BRET).
`CNCCCN1c2ccccc2CCc2ccccc21` gave an IC50 of 10.3 µM (Short transient receptor potential channel 5; ion current, inhibitor, patch clamp).
The IC50 of `Cc1ccc(OCC(=O)N[C@@H](Cc2c[nH]c3ccccc23)C(=O)OC(C)C)cc1` is reported as > 50 µM (Cytochrome P450 3A4 (CYP3A4, Homo sapiens, UniProt P08684); enzyme activity, inhibitor; human, liver microsomes; 30 min, midazolam probe).
`CC(=O)c1c(C)c2cnc(Nc3ccc(C4CCN(CCS(C)(=O)=O)CC4)cn3)nc2n(C2CCCC2)c1=O` gave an IC50 of > 10 µM (Cytochrome P450 1A2 (CYP1A2, Homo sapiens, UniProt P05177); enzyme activity, inhibitor; human, liver microsomes).
